Screens from PubChem.
APP 5'UTR act – APP 5'UTR luciferase reporter activation. SH-SY5Y APP 5'UTR luciferase reporter, luminescence; zero percent = DMSO vehicle wells. actives 1% (n = 190,000). activation, % at 2 µM. AID 1276;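 active means activation above a set limit, based on mean plus 3 SD of controls, cut at about 140% in these data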
NF-kB expr up – raises NF-kB expression in human neuronal cells; NF-kB reporter expression; hits give high values; fold change at 12.5 µM; actives 1.6% (n = 190,000); AID 1239; in the data active means fold change above about 3.3
FLuc stim CS – firefly luciferase counter-screen for stimulation assays; activation factor at 10 µM; 200,000 tested, under 10 active; ATPlite luciferase biochemical, luminescence, 10 min; 0 = ATP-free wells, 1 = DMSO control;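 active means luciferase activation factor, scaled between plate controls, of at least 2 with compound at 10 µM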
Target sequence (P08659 whole entry, looked up): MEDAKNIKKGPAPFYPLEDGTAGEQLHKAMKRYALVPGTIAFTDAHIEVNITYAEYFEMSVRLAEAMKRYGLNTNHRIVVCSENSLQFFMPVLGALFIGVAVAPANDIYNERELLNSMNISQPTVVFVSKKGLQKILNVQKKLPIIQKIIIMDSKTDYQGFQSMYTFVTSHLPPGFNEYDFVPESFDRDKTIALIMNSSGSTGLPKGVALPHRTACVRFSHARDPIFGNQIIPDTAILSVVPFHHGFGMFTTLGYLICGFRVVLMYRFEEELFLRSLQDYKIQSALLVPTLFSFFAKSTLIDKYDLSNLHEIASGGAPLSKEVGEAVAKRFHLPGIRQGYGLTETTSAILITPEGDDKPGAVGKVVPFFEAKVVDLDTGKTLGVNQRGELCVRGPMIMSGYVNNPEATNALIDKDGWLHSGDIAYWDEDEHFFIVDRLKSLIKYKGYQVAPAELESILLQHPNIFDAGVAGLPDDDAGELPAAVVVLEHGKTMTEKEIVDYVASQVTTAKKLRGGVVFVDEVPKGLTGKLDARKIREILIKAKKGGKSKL
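assay system = Luciferase/luciferin detection reagent, cell-free biochemical luciferase assay | also added = ATP substrate | times = 10 min post-reagent at room temperature | measured by = luminescence from luciferase reaction | measure = luciferase activation, seen as luminescence increase over controls | benchmarks = low control with PBS replacing ATP, high control enzyme plus ATP without compound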
FLuc inhib CS – counter-screen for luciferase assay inhibitors: firefly luciferase inhibition | P08659 | ATPLite firefly luciferase biochemical luminescence, 10 min | inhibition, % at 10 µM | actives 1.5% (n = 200,000) | AID 1006;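 active means inhibition above about 50% when tested at 10 µM, limit read from the data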
STAT1 activator – STAT1 signaling activation | actives 2.6% (n = 200,000) | NIH 3T3 STAT1-luciferase reporter, IFN-gamma, luminescence; 100% = IFN-gamma alone, no compound | activation (% of control), % at 5.5 µM;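 active means activation above the screen-wide mean activation plus 3 SD, cut at about 130% in these data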;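 further: raw ratio to IFN-gamma control signal so 100% means no change and 0% no light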
* = called active by the depositor; . = not tested or not shown. Compounds with a hit are over-represented: about 4.1% of the library has one in this group of screens.

SMILES | APP 5'UTR act | NF-kB expr up | FLuc stim CS | FLuc inhib CS | STAT1 activator
COc1ccc(S(=O)(=O)Cc2ccc(C(=O)N3CCOCC3)o2)cc1 | -17 | 1 | 1.1 | -6 | 101
c1ccc(-c2noc(C34CC5CC(CC(C5)C3)C4)n2)nc1 | 62 | 2.3 | 0.6 | 37 | 132*
COc1ccc(/C=C2\C(=O)OCc3cc(OC)c(OC)cc32)cc1OC | -6 | 1.2 | 0.8 | 22 | 93
Cc1cccc(OC(=O)n2c(=S)oc3cc(Cl)ccc32)c1 | 20 | 1.1 | 1 | -4 | 88
CCN(CC)c1ccc(NC(=S)NCC2CCCO2)cc1 (stereo not drawn) | 24 | . | 1 | -4 | 102
CCOc1ccc(N2C(=O)CC(SCCN)C2=O)cc1 (stereo not drawn) | 68 | 2.2 | 0.4 | 57* | 118
CCOC(=O)c1c(C)[nH]c(N=Nc2ccccc2)c1C | 63 | 3.5* | 1 | -1 | 127
COc1ccc(C(=O)N[C@H](C(=O)Nc2nc3ccccc3[nH]2)C(C)C)cc1 | -77 | 1 | 0.5 | 53* | 126
CCOc1ccc(-c2cc(C(=O)N3CCN(C)CC3)c3ccccc3n2)cc1 | 37 | 2 | 0.2 | 83* | 117
Cc1ccc(CSc2nc3ccncc3n2CC(=O)Nc2cc(C)cc(C)c2)cc1 | 49 | 1.3 | 0.5 | 50* | 98
CCOc1ccc(C(=O)N2CCCC2)cc1 | 1 | 1.3 | 1 | -2 | 100
COc1ccc(S(=O)(=O)N2c3cc(Cl)ccc3Oc3nc4ccccc4nc32)cc1 | 17 | 3.6* | 1 | -4 | 95
COc1ccccc1NC(=O)c1oc2ccc(C)cc2c1C | 2 | 2.5 | 0.8 | 22 | 129*
C/C(=N\Nc1cccc2cccnc12)c1ccc(C)cc1 | 137* | 4.2* | 0.4 | 62* | 137*
Cc1cc(C)n(-c2nc3nonc3nc2-n2nc(C)cc2C)n1 | 8 | 0.84 | 1.1 | -6 | 99
CCOc1ccc(-c2nnc(N)s2)cc1 | 38 | 2 | 0.4 | 58* | 113
COc1ccc(C)cc1NC(=O)NCc1ccc(F)cc1 | 1 | 0.89 | 0.4 | 58* | 106
Cc1cccc2c1N(CCOc1ccccc1Cl)C(=O)C2=O | -8 | 3.7* | 1 | 1 | 105
CCN(CC)S(=O)(=O)c1cc(C(=O)Oc2ccccc2OC)ccc1OC | 0 | 0.98 | 1.1 | -8 | 90
CCOC(=O)CNC(=O)N1CCCC(CNS(=O)(=O)c2cccs2)C1 (stereo not drawn) | -3 | 1.1 | 1 | -4 | 95
O=C(c1ccc(Cl)cc1)c1cnc(Nc2ccccc2Cl)s1 | 116 | 3.2 | 0.4 | 58* | 145*
CCC1(c2ccccc2)NC(=S)N(c2ccc(C)c(C)c2)N1 (stereo not drawn) | 13 | 1.6 | 1 | 1 | 103
COc1ccc(Cl)cc1S(=O)(=O)Nc1ccncc1 | 5 | 0.96 | 1.1 | -7 | 118
Nc1n[nH]c(=S)n1/N=C1/C(=O)Nc2ccccc21 | 21 | 1.2 | 0.3 | 70* | 103
CC(=O)NNc1nc2ccccc2s1 | 1 | 1.1 | 1.1 | -7 | 91
SMILES | APP 5'UTR act | NF-kB expr up | FLuc stim CS | FLuc inhib CS | STAT1 activator
Cc1cc(C(=O)COC(=O)c2ccc3c(c2)OCO3)c(C)n1CC1CCCO1 (stereo not drawn) | 104 | 1.1 | 0.3 | 67* | 92
CN(C)S(=O)(=O)Oc1cccc(C(=O)Nc2cccc(Cl)c2)c1 | 72 | 1.6 | 1 | 4 | 116
COc1ccc(CC(=O)NC2CCCc3ccccc32)cc1 (stereo not drawn) | 27 | 1.4 | 1.1 | -6 | 92
O=C(N/N=C/c1cccnc1)c1[nH]ncc1Br | 27 | 1.2 | 0.7 | 26 | 107
CCn1c2ccccc2c2cc(NC(=O)CSc3nnnn3-c3ccccc3)ccc21 | 36 | 0.98 | 1.1 | -7 | 93
CCOC(=O)N1CCC(NC(=O)CCC(=O)c2ccccc2)CC1 | -10 | 1.2 | 1 | -3 | 104
CC(C)(C)NC(=O)CSc1nc(-c2ccc(F)cc2)cs1 | 77 | 4.7* | 0.4 | 55* | 141*
Cc1ccccc1NC(=O)N1c2ccccc2CC1C (stereo not drawn) | -5 | 1.4 | 1 | 0 | 113
O=C(NCCc1ccccc1)c1cc(-c2ccco2)on1 | 117 | 5.8* | 0.9 | 6 | 132*
CCOc1ccc(-c2ccc(SCC(=O)Nc3nnc(CC)s3)nn2)cc1 | 115 | 2.8 | 0.3 | 65* | 113
O=c1[nH]c(SCc2ccccc2)nc2c1cnn2-c1ccc(F)cc1 | 18 | 1.2 | 1 | 1 | 96
CC(=O)NC(=S)Nc1ccccc1N1CCCCC1 | 3 | 1.2 | 1.1 | -6 | 93
CC(C)(C)c1ccc(S(=O)(=O)N2CCN(c3ncccn3)CC2)cc1 | 7 | 1 | 1.1 | -11 | 101
CC(=O)c1c(O)c2ccccc2n(C(C)C)c1=O | -3 | 1.1 | 1 | -2 | 101
COC(=O)c1ccc(NC(=O)C(=O)N2CCN(C(=S)Nc3cccc(OC)c3)CC2)cc1 | 1 | 1.1 | 1 | -2 | 94
COc1ccc(-c2nn(-c3ccccc3)cc2CO)cc1OC | 17 | 0.94 | 1 | 4 | 98
N/C(=N\OC(=O)c1cccc(Cl)c1)c1ccccn1 | 166* | 5.3* | 0.1 | 91* | 77
Cc1cc(C(=O)COC(=O)c2ccc[nH]c2=O)c(C)n1-c1ccc(F)cc1 | 84 | 0.51 | 0.2 | 79* | 109
CCOC(=O)CCc1c(C)c2ccc(OCC(=O)OC(C)C)cc2oc1=O | 4 | 0.92 | 1.1 | -5 | 98
O=C(N/N=C/c1c[nH]c2ccccc12)c1cc(-c2ccc(-c3ccccc3)cc2)n[nH]1 | 70 | 0.95 | 0.5 | 50* | 98
CCc1c(C)c2c(C)nn(-c3ccccc3)c2[nH]c1=O | 0 | 1.6 | 1.1 | -10 | 88
CCn1c(-c2ccc(F)cc2)cnc1SCC(=O)N1CCCCC1C (stereo not drawn) | 69 | 2.9 | 0.9 | 6 | 132*
CCCS(=O)(=O)NCc1cn2cccc(C)c2n1 | 19 | 1.1 | 1.1 | -7 | 103
O=C(O)CCCNc1cc(N2CCC3(CC2)OCCO3)c2noc3c2c1C(=O)c1ccccc1-3 | 90 | 0.44 | 0.7 | 28 | 143*
COc1ccc(C(=O)Nc2nc3c(s2)Cc2cc(OC)ccc2-3)cc1 | 7 | 0.9 | 1 | 3 | 104
SMILES | APP 5'UTR act | NF-kB expr up | FLuc stim CS | FLuc inhib CS | STAT1 activator
O=C(O)C1CCCCC1C(=O)Nc1cccc2ccccc12 (stereo not drawn) | 5 | 1.2 | 1.1 | -6 | 143*
COc1cccc(C(=O)/C=C/Nc2ccc(S(=O)(=O)Nc3nc(C)cc(C)n3)cc2)c1 | -9 | 1.2 | 1 | -3 | 97
CCn1nc(CCC(=O)O)c2ccccc2c1=O | -11 | 1.2 | 1.1 | -7 | 103
Cc1ccc(C2=NNC(c3cccc(F)c3)S2)cc1 (stereo not drawn) | 165* | 3.4* | 0.2 | 84* | 55
CC(=O)Oc1ccc(C(=O)NCCc2ccccc2)cc1 | 127 | 2.9 | 0.5 | 51* | 104
COc1ccc2nc(NC(=O)C3CCCO3)sc2c1 (stereo not drawn) | 138* | 3.5* | 0.7 | 33 | 150*
